# Shown are actives, neighbours in structure and some others; about 2.3% of the full set was active somewhere.
# SUMO1 PPI mod: modulators of human SUMO1-mediated protein-protein interactions | P63165 | SUMO1 binding to a labelled peptide, TR-FRET, 1 h | inhibition, % at 20 µM | 0.33% of 360,000 active | AID 602429; in the data active means inhibition above about 37%
# CSN inh: CSN deneddylation inhibition; 0.38% of 360,000 active; Q92905; Purified CSN, SCF-Nedd8-OG deneddylation, fluorescence polarization; inhibition, % at 12.5 µM;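 active means pattern-corrected inhibition above about 35%, with an unprinted fluorescence ratio check between 0.5 and 1.5, limit read from the data, passing the limit was not always enough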;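 further: 0% = enzyme with substrate and 100% = substrate without enzyme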
#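 Schedule: reaction 90 min, room temperature / Assay system: HEK293T-derived human Csn5 enzyme / Input: Csn5 at 0.24 nM final / Measure: inhibition of Csn5 cleavage, % / Control set: substrate-only high control, full reaction low control / Technique: fluorescence polarization of the substrate / Buffer or medium: Tris/NaCl/DTT buffer, pH 7.5 / Reagent: SCFSkp2-Nedd8OG substrate at 10 nM final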
# MT1-MMP act inh: inhibitors of human MT1-MMP activation. GFP/RFP ratio change, % at 20 µM. HT1080 RFP-PRO-GFP cells, GFP/RFP ratio fluorescence, overnight; percent of plate control window, DMSO zero. AID 651647. P50281. 0.061% of 360,000 active;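 active means GFP/RFP ratio change of at least 30% with cell ATP level not reduced by more than half and red fluorescence within 50% of control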
#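 Assay system – RFP-PRO-GFP reporter HT1080 cells · Compound dosing – single dose of 20 µM compound, 1% DMSO final · Incubation – overnight compound exposure at 37 °C · Measure – GFP/RFP fluorescence ratio · Benchmarks – DMSO wells and RFP-L50D-GFP cells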
# Rpn11 block: Rpn11 (human) deubiquitinase inhibition; human 26S proteasome, Ub4-pepOG fluorescence polarization; 20S core pre-blocked with epoxomicin; inhibition, % at 20 µM; 0.59% of 360,000 active; O00487;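 active means inhibition at 20 µM, scaled to each plate's controls, above about 33%, limit read from the data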
# DNMT1 inh: inhibitors of human DNMT1 | 0.83% of 360,000 active | AID 588458 | inhibition (reported as % activation of signal), % at 10 µM | DNMT1 molecular beacon, Hinp1I cleavage, fluorescence
# SKN-1 inh: blocks SKN-1 activity in C. elegans. inhibition, % at 21.8 µM. AID 624304. 0.49% of 360,000 active. C. elegans VP596 Pgst-4::GFP/RFP ratio, acrylamide-induced, 24 h;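 active means interference check ratio from 0.5 to 1.5 plus GFP to RFP signal ratio inhibition reaching or exceeding a fixed threshold, cut at about 30% in these data, passing the limit was not always enough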
# MT1-MMP act val: MT1-MMP (human) activation inhibition, single-concentration validation; shares compounds with MT1-MMP act inh; HT1080 RFP-PRO-GFP cells, GFP and RFP fluorescence ratio, overnight; inhibition, % at 20 µM; 10% of 200 active; AID 652235;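 active means inhibition of at least 50% in the primary cell screen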
# CSN deneddyl val: validation of inhibitors of human CSN-mediated cullin deneddylation; shares compounds with CSN inh; Csn5 deneddylation of SCF-Nedd8OG, fluorescence polarization, 90 min; inhibition, % at 16.6 µM; 62% of 540 active; AID 720654;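 further: 0% = DMSO with enzyme and 100% = no enzyme wells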
# MMP2 cntr CSN: counter-screen for CSN deneddylation inhibitors: human MMP-2 inhibition; shares compounds with CSN inh; recombinant MMP-2, FRET substrate fluorescence, 60 min; inhibition, % at 16.6 µM; 33% of 540 active; AID 720655;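 active means corrected plate-normalized z-score of 5 or more, or -5 or less, or inhibition of 15% or more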;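 further: plate controls were DMSO wells with enzyme for no effect and buffer wells lacking MMP-2 for full effect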
# Target sequence (P08253 whole entry, looked up): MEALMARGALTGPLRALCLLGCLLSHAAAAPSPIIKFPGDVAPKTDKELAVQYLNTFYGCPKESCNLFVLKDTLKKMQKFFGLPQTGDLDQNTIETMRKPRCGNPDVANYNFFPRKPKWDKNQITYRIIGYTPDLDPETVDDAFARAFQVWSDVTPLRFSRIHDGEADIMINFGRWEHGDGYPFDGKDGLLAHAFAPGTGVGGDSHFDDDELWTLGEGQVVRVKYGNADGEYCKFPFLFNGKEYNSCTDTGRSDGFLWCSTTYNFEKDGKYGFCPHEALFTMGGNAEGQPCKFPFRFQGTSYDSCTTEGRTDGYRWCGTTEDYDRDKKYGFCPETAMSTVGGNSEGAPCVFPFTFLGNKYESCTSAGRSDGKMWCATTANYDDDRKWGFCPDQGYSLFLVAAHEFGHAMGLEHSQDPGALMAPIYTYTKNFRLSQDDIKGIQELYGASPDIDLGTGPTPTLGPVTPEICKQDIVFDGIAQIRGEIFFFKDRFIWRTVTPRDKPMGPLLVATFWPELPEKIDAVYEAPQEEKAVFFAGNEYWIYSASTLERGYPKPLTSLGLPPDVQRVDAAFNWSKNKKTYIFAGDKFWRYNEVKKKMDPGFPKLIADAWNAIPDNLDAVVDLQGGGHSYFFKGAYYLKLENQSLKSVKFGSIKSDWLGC
# Thrombin counter: thrombin (bovine) inhibition, counter-screen for CSN hits; shares compounds with CSN inh; bovine thrombin cleavage of Ub4-pepOG, fluorescence polarization; inhibition, % at 16.6 µM; 49% of 540 active;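 active means inhibition at or above a set limit, with a fluorescence interference ratio between 0.5 and a set maximum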
# The depositor's hits bear a star; x = no result shown; + = active, no number. Unless noted, no stated cut-off is given here; in the data, active means inhibition above about 50%; inactive means the rest.
SMILES,SUMO1 PPI mod,CSN inh,MT1-MMP act inh,Rpn11 block,DNMT1 inh,SKN-1 inh,CSN deneddyl val,MMP2 cntr CSN,Thrombin counter,others
Cc1cc(C)c(S(=O)(=O)/N=C2\C=C(NS(=O)(=O)c3ccccc3)C(=O)c3ccccc32)c(C)c1,-4,-3,41*,10,-28,13,x,x,x,MT1-MMP act val=28
COc1cc(/C=C2\SC(=S)N(NC(=O)c3ccccc3O)C2=O)ccc1O,-3,50*,-3,x,-5,14,58*,-5,63*,
O=[N+]([O-])c1ccc(N/N=C/c2c[nH]c3ccccc23)c(S(=O)(=O)Nc2ccc(Cl)cc2)c1,-6,39*,-82,x,-23,10,82*,7,12,
Cc1cc2ccccc2n1CCNC(=O)Cc1cccc2ccccc12,-6,-5,43*,-5,-3,56,x,x,x,MT1-MMP act val=2
CC(=O)CC1N(S(=O)(=O)c2ccc(C)cc2)c2ccccc2N1S(=O)(=O)c1ccc(C)cc1,6,0,10,x,x,4,x,x,x,
N#CC1=C(N)SC(N)=C(C#N)C1c1ccnc2ccccc12,4,45*,-35,x,-9,27,135*,-16,30*,
C/C=C/c1cccc(-c2nc(C(=O)NC3Cc4ccccc4C3)cc3c2[C@@H](CCO)N(C(C)=O)C3)c1,1,-4,-2,x,x,-5,x,x,x,
NC1=NC(=O)/C(=C/c2cn(CCC(=O)O)nc2-c2ccc(F)cc2)S1,-18,-4,1,14,-3,-3,x,x,x,
CCOc1cc2c(c3c1C(c1ccccc1)N(S(=O)(=O)c1ccc(C)cc1)C3)C(=O)C=CC2=O (stereo not drawn),3,1,5,1,-45,-2,x,x,x,
CC(C)c1ccccc1NC(=O)COC(=O)c1c2c(nc3ccccc13)CCN(Cc1ccccc1)C2,-4,0,-21,22,-14,18,x,x,x,
Cc1cc(/C=C2\SC(=S)N(Cc3ccco3)C2=O)c(C)n1-c1cccnc1,-17,79*,-199,x,-8,11,x,-7,-50,
CN1CCN(c2cc(N3CCN(C(=O)c4ccco4)CC3)c3c4c(onc24)-c2ccccc2C3=O)CC1,3,7,-3,x,-21,58,x,x,x,
CCN(CC)c1ccc(/C=C2\CCC(/C=N/NC(=O)c3ccc(=O)n(C)c3)=C2N2CCOCC2)cc1,-15,69*,-28,x,0,23,50,-32*,37*,
CN1/C(=C\C=C(C#N)C#N)C(C)(C)c2ccccc21,-5,-75,-88,x,18,55,x,x,x,
N#C/C(=C/c1ccc(N2CCOCC2)o1)C(=O)NC1CCCCC1,-25,103*,-95,x,21,12,120*,-5,88*,
COc1ccc(C2=Nc3ccccc3NC(=O)C2N(C(=O)c2ccnc3ccccc23)c2ccccc2)cc1 (stereo not drawn),-3,1,3,7,-17,20,x,x,x,
CC(C)C(C(=O)NCc1ccccc1)N1CCN(c2ccccc2F)CC1 (stereo not drawn),2,0,1,x,x,0,x,x,x,
COc1cccc2[nH]c3c(N4CCCCC4)ncnc3c12,0,-6,32*,-4,11,17,x,x,x,MT1-MMP act val=6
COc1ccc(C(N)c2csc(Nc3ccc(C(F)(F)F)cn3)n2)cc1 (stereo not drawn),-26,4,-7,5,-19,-16,x,x,x,
CNc1ccccc1C(C)(C)c1cc(-c2cccc(OC)c2)no1,-1,5,47*,26,-2,73,x,x,x,MT1-MMP act val=54*
CN(C)c1ccc(/C=N/NC(=O)CNC(=O)c2ccncc2)cc1,-9,-5,0,-2,0,-5,x,x,x,
O=C1/C(=C\c2cc(Br)cc(Br)c2O)SC(=S)N1Cc1ccccc1,18,46*,6,33,65*,28,97*,7,13,
O=C(COC(=O)c1ccco1)NCc1ccco1,1,-1,7,-5,0,23,x,x,x,
CN(C)Cc1csc(NC(=O)Nc2ccccc2Cc2ccccc2)n1,1,-3,0,-5,1,-4,x,x,x,
CCOc1cc(/C=C2/SC(=S)N(Cc3ccccc3)C2=O)ccc1O,-7,42*,-32,x,-11,-10,59*,-3,85*,
SMILES,SUMO1 PPI mod,CSN inh,MT1-MMP act inh,Rpn11 block,DNMT1 inh,SKN-1 inh,CSN deneddyl val,MMP2 cntr CSN,Thrombin counter,others
CN(C)c1ccc(/C=C2/C[N+](C)(C)C/C(=C/c3ccc(N(C)C)cc3)C2=O)cc1,-57,94*,-11,x,-2,79,3,-41*,114*,
CN(c1cc2c(c3c1ccn3C)C1CCC2C1)C1CCCCC1 (stereo not drawn),0,3,35*,6,-5,10,x,x,x,MT1-MMP act val=1
C/C(=N/Nc1ccc([N+](=O)[O-])cc1)c1c[nH]c2ccccc12,-39,43*,-62,x,-17,1,69*,3,22*,
N#C/C(=C/c1ccc(N2CCOCC2)o1)c1ccc(Br)cc1,-40,80*,-99,x,-6,20,+,-37*,-51,
Cc1cc(SCC(=O)c2ccccc2)nc(=O)[nH]1,-20,7,0,22,-2,-2,x,x,x,
Cc1nnc(-c2ccccc2)c(=O)n1/N=C/c1c(O)ccc2ccccc12,-12,50*,-95,x,-1,-10,109*,-4,30*,
CN(CC(=O)Nc1cc([N+](=O)[O-])ccc1Cl)Cc1ccc(Br)cc1,-18,-1,36*,-4,0,-2,x,x,x,MT1-MMP act val=6
COc1ccccc1NC(=S)NCc1ccc2c(c1)cc(C)n2C,-9,0,41*,2,38,29,x,x,x,MT1-MMP act val=4
Cc1cc(-c2nn(-c3ccccc3)cc2/C=C2\SC(N)=NC2=O)ccc1OC(C)C,-7,4,-6,26,-18,16,x,x,x,
CN1CCN(c2oc(-c3ccccc3F)nc2S(=O)(=O)c2ccc(Cl)cc2)CC1,1,-3,-2,-17,0,4,x,x,x,
Cn1cccc1/C=C1\CC(C(C)(C)C)C/C(=C\c2cccn2C)C1=O (stereo not drawn),-26,97*,-254,x,0,21,93*,-34*,45,

# Compound activity as filed in PubChem.
